ChEMBL document CHEMBL1128250, “Structure-activity studies of 2,3,4,4a,5,9b-hexahydroindeno[1,2-c]pyridines as antispermatogenic agents for male contraception” (1995)

How the values were obtained:
Mus musculus [1] = assay: Tested for its effect on spermatogenic index 3 days after single oral dose (10 mg/kg),; type: functional
How it was run: (§1)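 CD-1 outbred Swiss albino male mice, 5 per dose, single gavage on day 0 at 10 mL/kg. Vehicle was 0.15 M acetate buffer pH 5, ethanol/Tween-20/water (3:7:90), or 1% Tween-20 in water. CO2 euthanasia 72 h later. Testes weighed and histologically scored (spermatogenic index 0–6). Values are % reduction versus the assay's vehicle control. Positive control was 30 mg/kg of the parent compound. Significance by Dunnett's one-tailed t-test, p < 0.05.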

Mus musculus [2] = assay: tested for its effect on testes weight 3 days after single oral dose (30 mg/kg); type: functional, Testis
How it was run: (§2)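 Male CD-1 (ICR)BR outbred Swiss albino mice, 5/dose, given one oral gavage dose (10 mL/kg) on day 0 in 0.15 M acetate buffer pH 5, ethanol/Tween-20/water (3:7:90), or 1% Tween-20 in water; vehicle and positive-control groups in each assay. Killed by CO2 72 h later; testes weighed. Expressed as % reduction versus vehicle control; Dunnett's one-tailed t-test.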

Mus musculus [3] = assay: tested for its effect on spermatogenic index 3 days after single oral dose (90 mg/kg); type: functional
How it was run: (§3)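 Male CD-1 (ICR)BR outbred Swiss albino mice, 5/dose, single oral gavage dose (10 mL/kg) on day 0 in acetate buffer pH 5 or Tween-20-based vehicle; killed 72 h later. Testis cross-sections scored histologically on a 0–6 spermatogenic index (Sertoli only to >100 late spermatids/tubule). Reported as % reduction versus vehicle control; Dunnett's one-tailed t-test.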

Mus musculus [4] = assay: Tested for its effect on testes weight 3 days after single oral dose (10 mg/kg); type: functional, Testis; how it was run: as §1
Mus musculus [5] = assay: tested for its effect on testes weight 3 days after single oral dose (90 mg/kg); type: functional, Testis; how it was run: as §2
Mus musculus [6] = assay: tested for its effect on spermatogenic index 3 days after single oral dose (30 mg/kg); type: functional; how it was run: as §3
Mus musculus [7] = assay: Tested for its effect on spermatogenic index 3 days after single oral dose (30 mg/kg) in mice; type: functional; how it was run: as §1
Mus musculus [8] = assay: Tested for its effect on mouse testes weight 3 days after single oral dose (30 mg/kg); type: functional, Testis; how it was run: as §1
Mus musculus [9] = assay: Tested for its effect on mouse testes weight 3 days after single oral dose (10 mg/kg); type: functional, Testis; how it was run: as §1
Mus musculus [10] = assay: Tested for its effect on mouse testes weight 3 days after single oral dose (3 mg/kg); type: functional, Testis; how it was run: as §1
Mus musculus [11] = assay: Tested for its effect on mouse testes weight 3 days after single oral dose (90 mg/kg); type: functional, Testis; how it was run: as §1
Mus musculus [12] = assay: Tested for its effect on spermatogenic index 3 days after single oral dose (10 mg/kg) in mice; type: functional; how it was run: as §1
Mus musculus [13] = assay: Tested for its effect on spermatogenic index 3 days after single oral dose (90 mg/kg) in mice; type: functional; how it was run: as §1
Mus musculus [14] = assay: Tested for its effect on spermatogenic index 3 days after single oral dose (3 mg/kg) in mice; type: functional; how it was run: as §1

## CCN1CC[C@H]2[C@H](c3ccc(C)cc3C)c3cc(C)ccc3[C@H]2C1.Cl
Mus musculus [1]
  Reduction: 0%
Mus musculus [2]
  Reduction: 6%
Mus musculus [3]
  Reduction: 30%
Mus musculus [4]
  Reduction: 1%
Mus musculus [5]
  Reduction: 11%
Mus musculus [6]
  Reduction: 3%

## Cc1ccc([C@H]2c3cc(C)ccc3[C@H]3CN(C)CC[C@@H]23)cc1.Cl
Mus musculus [7]
  Reduction: 7%
Mus musculus [8]
  Reduction: 12%

## CCN1CC[C@H]2[C@H](c3ccc(OC)cc3)c3cc(C)ccc3[C@H]2C1.Cl
Mus musculus [9]
  Reduction: -17%
Mus musculus [10]
  Reduction: -7%
Mus musculus [11]
  Reduction: 5%
Mus musculus [12]
  Reduction: -6%
Mus musculus [13]
  Reduction: -5%
Mus musculus [14]
  Reduction: 2%
